In ChEMBL document CHEMBL1133135, “Grignard-mediated synthesis and preliminary biological evaluation of novel 3-substituted farnesyl diphosphate analogues” (Bioorg Med Chem Lett, 2000):

Molecular target: Protein farnesyltransferase (Homo sapiens, UniProt P49354+P49356)
Assay: Inhibitory activity against recombinant mammalian protein Farnesyltransferase expressed in baculovirus
Method in brief: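 Recombinant mammalian FTase, baculovirus-expressed and purified, assayed continuously by fluorescence with dansyl-GCVLS-OH as peptide cosubstrate and the FPP analogue as isoprenoid. IC50 is taken from the decrease in activity with rising analogue concentration. Analogue concentrations were verified by phosphate analysis.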

SMILES	IC50 [µM]
CC(C)=CCC/C(C)=C/CC/C(=C/COP(=O)(O)OP(=O)(O)O)C(C)C	0.035
CC(C)=CCC/C(C)=C/CC/C(=C/COP(=O)(O)OP(=O)(O)O)c1ccc(F)cc1	10.1
CCC/C(=C\COP(=O)(O)OP(=O)(O)O)CC/C=C(\C)CCC=C(C)C	0.453
C=C(C)/C(=C\COP(=O)(O)OP(=O)(O)O)CC/C=C(\C)CCC=C(C)C	0.018
CC(C)=CCC/C(C)=C/CC/C(=C/COP(=O)(O)OP(=O)(O)O)CC(C)C	0.29
CCC(C)/C(=C\COP(=O)(O)OP(=O)(O)O)CC/C=C(\C)CCC=C(C)C (stereo not drawn)	0.102
CC(C)=CCC/C(C)=C/CC/C(=C/COP(=O)(O)OP(=O)(O)O)CC(C)(C)C	6.6
C=CC/C(=C\COP(=O)(O)OP(=O)(O)O)CC/C=C(\C)CCC=C(C)C	0.119
